Laboratory results as given in ChEMBL document CHEMBL1140876, “Synthesis and antibacterial property of quinolines with potent DNA gyrase activity” (2009).
Converted amounts (≈) assume the structure as drawn. The source made the active and inactive calls. The rule behind the calls is not given here.

What was measured:
[1] = Inhibition of DNA gyrase assessed as conversion of relaxed pBR322 to supercoiled form
Summary of the method: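 Supercoiling in 15 µL reactions: gyrase assay buffer, 150 ng relaxed pBR322, 2–3 µL purified DNA gyrase, 3 h at 37 °C (E. coli); stopped with 50% glycerol/0.25% bromophenol blue; 1% agarose in 1× TBE pH 8.3, 90 V 3 h; ethidium bromide stain; supercoiled band brightness by densitometry. Ciprofloxacin comparator.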

[2] = Inhibition of DNA gyrase assessed as pBR322 DNA relaxation at 2.5 uM
Summary of the method: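 Gyrase (60 nM) was incubated with supercoiled pBR322 DNA (6 nM) and increasing compound concentrations (0, 0.1, 0.25, 0.5, 2.5) without ATP for 1 h at 37 °C. Relaxation of the supercoiled DNA was evaluated.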

Staphylococcus aureus [3] = assay: Antimicrobial activity against Staphylococcus aureus by broth microdilution assay; format: functional
Summary of the method: (§1)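 Broth microdilution per NCCLS 1997 in 96-well plate; final inoculum 10^5 cfu/mL; incubated 35.7 °C in air 18–20 h; MIC read as lowest concentration with no visible growth.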

Escherichia coli [4] = assay: Antimicrobial activity against Escherichia coli by broth microdilution assay; format: functional; summary of the method: as §1
Pseudomonas aeruginosa [5] = assay: Antimicrobial activity against Pseudomonas aeruginosa by broth microdilution assay; format: functional; summary of the method: as §1
Klebsiella pneumoniae [6] = assay: Antimicrobial activity against Klebsiella pneumoniae by broth microdilution assay; format: functional; summary of the method: as §1
Salmonella typhi = assay: Antimicrobial activity against Salmonella typhi by broth microdilution assay; format: functional, Salmonella enterica subsp. enterica serovar Typhi; details: Salmonella enterica
Summary of the method: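 Broth microdilution in 96-well plates following the NCCLS 1997 protocol. Final inoculum was 10^5 cfu/mL, with a control organism run alongside. Plates were incubated at 35.7 °C in air for 18–20 h. MIC is the lowest concentration with no visible growth.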

Bacillus subtilis [7] = assay: Antimicrobial activity against Bacillus subtilis by broth microdilution assay; format: functional; summary of the method: as §1
Staphylococcus aureus [8] = assay: Antimicrobial activity against Staphylococcus aureus at 5 ug after 24 hrs by disk diffusion method; format: functional; details: read-out: IZ
Summary of the method: (§2)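 Inoculum made in 0.85% saline against McFarland standard, swabbed evenly onto nutrient agar; sterile filter-paper discs set equidistant and loaded with equal volumes of drug at varying amounts; zone of inhibition measured after 24 h at 37 °C; ciprofloxacin reference.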

Escherichia coli [9] = assay: Antimicrobial activity against Escherichia coli at 5 ug after 24 hrs by disk diffusion method; format: functional; details: read-out: IZ; summary of the method: as §2
Pseudomonas aeruginosa [10] = assay: Antimicrobial activity against Pseudomonas aeruginosa at 5 ug after 24 hrs by disk diffusion method; format: functional; details: read-out: IZ; summary of the method: as §2
Klebsiella pneumoniae [11] = assay: Antimicrobial activity against Klebsiella pneumoniae at 5 ug after 24 hrs by disk diffusion method; format: functional; details: read-out: IZ; summary of the method: as §2
Salmonella typhimurium [12] = assay: Antimicrobial activity against Salmonella Typhimurium at 5 ug after 24 hrs by disk diffusion method; format: functional, Salmonella enterica subsp. enterica serovar Typhimurium; details: Salmonella enterica, read-out: IZ; summary of the method: as §2
Staphylococcus aureus [13] = assay: Antimicrobial activity against Staphylococcus aureus at 10 ug after 24 hrs by disk diffusion method; format: functional; details: read-out: IZ; summary of the method: as §2
Escherichia coli [14] = assay: Antimicrobial activity against Escherichia coli at 10 ug after 24 hrs by disk diffusion method; format: functional; details: read-out: IZ; summary of the method: as §2
Pseudomonas aeruginosa [15] = assay: Antimicrobial activity against Pseudomonas aeruginosa at 10 ug after 24 hrs by disk diffusion method; format: functional; details: read-out: IZ; summary of the method: as §2
Klebsiella pneumoniae [16] = assay: Antimicrobial activity against Klebsiella pneumoniae at 10 ug after 24 hrs by disk diffusion method; format: functional; details: read-out: IZ; summary of the method: as §2
Salmonella typhimurium [17] = assay: Antimicrobial activity against Salmonella Typhimurium at 10 ug after 24 hrs by disk diffusion method; format: functional, Salmonella enterica subsp. enterica serovar Typhimurium; details: Salmonella enterica, read-out: IZ; summary of the method: as §2
Bacillus subtilis [18] = assay: Antimicrobial activity against Bacillus subtilis at 10 ug after 24 hrs by disk diffusion method; format: functional; details: read-out: IZ; summary of the method: as §2
Staphylococcus aureus [19] = assay: Antimicrobial activity against Staphylococcus aureus at 15 ug after 24 hrs by disk diffusion method; format: functional; details: read-out: IZ; summary of the method: as §2
Escherichia coli [20] = assay: Antimicrobial activity against Escherichia coli at 15 ug after 24 hrs by disk diffusion method; format: functional; details: read-out: IZ; summary of the method: as §2
Pseudomonas aeruginosa [21] = assay: Antimicrobial activity against Pseudomonas aeruginosa at 15 ug after 24 hrs by disk diffusion method; format: functional; details: read-out: IZ; summary of the method: as §2
Klebsiella pneumoniae [22] = assay: Antimicrobial activity against Klebsiella pneumoniae at 15 ug after 24 hrs by disk diffusion method; format: functional; details: read-out: IZ; summary of the method: as §2
Salmonella typhimurium [23] = assay: Antimicrobial activity against Salmonella Typhimurium at 15 ug after 24 hrs by disk diffusion method; format: functional, Salmonella enterica subsp. enterica serovar Typhimurium; details: Salmonella enterica, read-out: IZ; summary of the method: as §2
Bacillus subtilis [24] = assay: Antimicrobial activity against Bacillus subtilis at 15 ug after 24 hrs by disk diffusion method; format: functional; details: read-out: IZ; summary of the method: as §2
Staphylococcus aureus [25] = assay: Antimicrobial activity against Staphylococcus aureus at 20 ug after 24 hrs by disk diffusion method; format: functional; details: read-out: IZ; summary of the method: as §2
Escherichia coli [26] = assay: Antimicrobial activity against Escherichia coli at 20 ug after 24 hrs by disk diffusion method; format: functional; details: read-out: IZ; summary of the method: as §2
Pseudomonas aeruginosa [27] = assay: Antimicrobial activity against Pseudomonas aeruginosa at 20 ug after 24 hrs by disk diffusion method; format: functional; details: read-out: IZ; summary of the method: as §2
Klebsiella pneumoniae [28] = assay: Antimicrobial activity against Klebsiella pneumoniae at 20 ug after 24 hrs by disk diffusion method; format: functional; details: read-out: IZ; summary of the method: as §2
Salmonella typhimurium [29] = assay: Antimicrobial activity against Salmonella Typhimurium at 20 ug after 24 hrs by disk diffusion method; format: functional, Salmonella enterica subsp. enterica serovar Typhimurium; details: Salmonella enterica, read-out: IZ; summary of the method: as §2
Bacillus subtilis [30] = assay: Antimicrobial activity against Bacillus subtilis at 20 ug after 24 hrs by disk diffusion method; format: functional; details: read-out: IZ; summary of the method: as §2
Staphylococcus aureus [31] = assay: Antimicrobial activity against Staphylococcus aureus at 25 ug after 24 hrs by disk diffusion method; format: functional; details: read-out: IZ; summary of the method: as §2
Escherichia coli [32] = assay: Antimicrobial activity against Escherichia coli at 25 ug after 24 hrs by disk diffusion method; format: functional; details: read-out: IZ; summary of the method: as §2
Pseudomonas aeruginosa [33] = assay: Antimicrobial activity against Pseudomonas aeruginosa at 25 ug after 24 hrs by disk diffusion method; format: functional; details: read-out: IZ; summary of the method: as §2
Klebsiella pneumoniae [34] = assay: Antimicrobial activity against Klebsiella pneumoniae at 25 ug after 24 hrs by disk diffusion method; format: functional; details: read-out: IZ; summary of the method: as §2
Salmonella typhimurium [35] = assay: Antimicrobial activity against Salmonella Typhimurium at 25 ug after 24 hrs by disk diffusion method; format: functional, Salmonella enterica subsp. enterica serovar Typhimurium; details: Salmonella enterica, read-out: IZ; summary of the method: as §2
Bacillus subtilis [36] = assay: Antimicrobial activity against Bacillus subtilis at 25 ug after 24 hrs by disk diffusion method; format: functional; details: read-out: IZ; summary of the method: as §2

c1ccc(C2c3ccccc3N[C@H]3c4cccn4C[C@@H]23)cc1 (stereo partly drawn)
Activity [1]: Active
Activity [2]: Active
MIC50 (Staphylococcus aureus [3]): 64 µg/mL (≈ 223 µM)
MIC90 (Staphylococcus aureus [3]): 128 µg/mL (≈ 447 µM)
MIC50 (Escherichia coli [4]): 2 µg/mL (≈ 6.98 µM)
MIC90 (Escherichia coli [4]): 4 µg/mL (≈ 14 µM)
MIC50 (Pseudomonas aeruginosa [5]): 0.5 µg/mL (≈ 1.75 µM)
MIC90 (Pseudomonas aeruginosa [5]): 32 µg/mL (≈ 112 µM)
MIC50 (Klebsiella pneumoniae [6]): 2 µg/mL (≈ 6.98 µM)
MIC90 (Klebsiella pneumoniae [6]): 32 µg/mL (≈ 112 µM)
MIC50 (Salmonella typhi): 1.64 µg/mL (≈ 5.73 µM)
MIC90 (Salmonella typhi): 2.5 µg/mL (≈ 8.73 µM)
MIC50 (Bacillus subtilis [7]): 2.5 µg/mL (≈ 8.73 µM)
MIC90 (Bacillus subtilis [7]): 5 µg/mL (≈ 17.5 µM)
zone of inhibition at 5 µg/disc (Staphylococcus aureus [8]): 9 mm
zone of inhibition at 5 µg/disc (Escherichia coli [9]): 10 mm
zone of inhibition at 5 µg/disc (Pseudomonas aeruginosa [10]): 10 mm
zone of inhibition at 5 µg/disc (Klebsiella pneumoniae [11]): 20 mm
zone of inhibition at 5 µg/disc (Salmonella typhimurium [12]): 10 mm
zone of inhibition at 10 µg/disc (Staphylococcus aureus [13]): 12 mm
zone of inhibition at 10 µg/disc (Escherichia coli [14]): 16 mm
zone of inhibition at 10 µg/disc (Pseudomonas aeruginosa [15]): 16 mm
zone of inhibition at 10 µg/disc (Klebsiella pneumoniae [16]): 26 mm
zone of inhibition at 10 µg/disc (Salmonella typhimurium [17]): 16 mm
zone of inhibition at 10 µg/disc (Bacillus subtilis [18]): 7 mm
zone of inhibition at 15 µg/disc (Staphylococcus aureus [19]): 13 mm
zone of inhibition at 15 µg/disc (Escherichia coli [20]): 18 mm
zone of inhibition at 15 µg/disc (Pseudomonas aeruginosa [21]): 17 mm
zone of inhibition at 15 µg/disc (Klebsiella pneumoniae [22]): 30 mm
zone of inhibition at 15 µg/disc (Salmonella typhimurium [23]): 18 mm
zone of inhibition at 15 µg/disc (Bacillus subtilis [24]): 6 mm
zone of inhibition at 20 µg/disc (Staphylococcus aureus [25]): 14 mm
zone of inhibition at 20 µg/disc (Escherichia coli [26]): 20 mm
zone of inhibition at 20 µg/disc (Pseudomonas aeruginosa [27]): 22 mm
zone of inhibition at 20 µg/disc (Klebsiella pneumoniae [28]): 34 mm
zone of inhibition at 20 µg/disc (Salmonella typhimurium [29]): 22 mm
zone of inhibition at 20 µg/disc (Bacillus subtilis [30]): 7 mm
zone of inhibition at 25 µg/disc (Staphylococcus aureus [31]): 17 mm
zone of inhibition at 25 µg/disc (Escherichia coli [32]): 23 mm
zone of inhibition at 25 µg/disc (Pseudomonas aeruginosa [33]): 24 mm
zone of inhibition at 25 µg/disc (Klebsiella pneumoniae [34]): 36 mm
zone of inhibition at 25 µg/disc (Salmonella typhimurium [35]): 24 mm
zone of inhibition at 25 µg/disc (Bacillus subtilis [36]): 9 mm
